Test results from ChEMBL document CHEMBL3352210, “Aurones as histone deacetylase inhibitors: identification of key features” (Bioorg Med Chem Lett, 2014).
The source made the active and inactive calls. The rule behind the calls is not given here.

Experiments:
[1] = target: T1, Histone deacetylase (Homo sapiens) (UniProt Q13547+O15379+Q9UBN7+Q92769+Q9UQL6+Q8WUI4+Q9BY41+Q96DB2+P56524+Q9UKV0+Q969S8); experiment: Inhibition of HDAC in human HeLa cell extract at 100 uM after 15 mins by fluorescence assay; format: protein assay
[2] = Cytotoxicity against human MCF7 cells assessed as cell viability at 15 uM after 72 hrs by Celltitre-glo assay; format: cell-based; conditions: read-out: Activity
[3] = Cytotoxicity against human HepG2 cells assessed as cell viability at 15 uM after 72 hrs by Celltitre-glo assay; format: cell-based; conditions: read-out: Activity
[4] = target: T2, NAD-dependent protein deacetylase sirtuin-2 (Homo sapiens) (UniProt Q8IXJ6); experiment: Modulation of sirtuin 2 (unknown origin) by thermal shift assay
T2 sequence (whole entry): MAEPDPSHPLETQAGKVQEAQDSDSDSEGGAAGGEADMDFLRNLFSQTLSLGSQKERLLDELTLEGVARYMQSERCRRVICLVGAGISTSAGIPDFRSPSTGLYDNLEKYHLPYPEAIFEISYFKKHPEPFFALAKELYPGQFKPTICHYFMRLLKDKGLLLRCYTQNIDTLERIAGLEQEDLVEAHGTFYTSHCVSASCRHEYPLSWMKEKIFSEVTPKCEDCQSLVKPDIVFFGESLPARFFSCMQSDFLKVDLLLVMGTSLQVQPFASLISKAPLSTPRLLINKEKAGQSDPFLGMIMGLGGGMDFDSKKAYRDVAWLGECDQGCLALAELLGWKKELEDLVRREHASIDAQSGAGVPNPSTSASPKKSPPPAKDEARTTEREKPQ
How it was run: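 Sirtuin 2 modulation tested by thermal shift assay.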

[5] = target: T3, Retinoic acid receptor beta (Homo sapiens) (UniProt P10826); experiment: Inhibition of RAR-beta (unknown origin) assessed as change in DNA methylation
T3 sequence (whole entry): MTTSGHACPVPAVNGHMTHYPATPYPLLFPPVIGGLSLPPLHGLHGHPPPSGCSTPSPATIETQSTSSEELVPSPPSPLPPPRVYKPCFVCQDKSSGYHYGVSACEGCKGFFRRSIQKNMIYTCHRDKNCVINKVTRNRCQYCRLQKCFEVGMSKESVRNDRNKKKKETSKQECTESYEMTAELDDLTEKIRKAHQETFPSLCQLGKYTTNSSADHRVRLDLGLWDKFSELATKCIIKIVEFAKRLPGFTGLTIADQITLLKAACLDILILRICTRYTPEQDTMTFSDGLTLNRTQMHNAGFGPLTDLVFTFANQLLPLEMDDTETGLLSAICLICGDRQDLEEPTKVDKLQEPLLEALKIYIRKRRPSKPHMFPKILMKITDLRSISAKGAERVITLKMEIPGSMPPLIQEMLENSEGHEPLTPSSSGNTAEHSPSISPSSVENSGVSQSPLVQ
How it was run: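 DNA methylation changes assessed by specific PCR for RARb.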

Histone deacetylase = experiment: Inhibition of HDAC in human HeLa cell extract after 15 mins by fluorescence assay; format: protein assay
Histone deacetylase 1 = Histone deacetylase 1 (Homo sapiens, UniProt Q13547); experiment: Inhibition of HDAC1 (unknown origin) after 15 mins by fluorescence assay
Sequence of Histone deacetylase 1 (Q13547 whole entry): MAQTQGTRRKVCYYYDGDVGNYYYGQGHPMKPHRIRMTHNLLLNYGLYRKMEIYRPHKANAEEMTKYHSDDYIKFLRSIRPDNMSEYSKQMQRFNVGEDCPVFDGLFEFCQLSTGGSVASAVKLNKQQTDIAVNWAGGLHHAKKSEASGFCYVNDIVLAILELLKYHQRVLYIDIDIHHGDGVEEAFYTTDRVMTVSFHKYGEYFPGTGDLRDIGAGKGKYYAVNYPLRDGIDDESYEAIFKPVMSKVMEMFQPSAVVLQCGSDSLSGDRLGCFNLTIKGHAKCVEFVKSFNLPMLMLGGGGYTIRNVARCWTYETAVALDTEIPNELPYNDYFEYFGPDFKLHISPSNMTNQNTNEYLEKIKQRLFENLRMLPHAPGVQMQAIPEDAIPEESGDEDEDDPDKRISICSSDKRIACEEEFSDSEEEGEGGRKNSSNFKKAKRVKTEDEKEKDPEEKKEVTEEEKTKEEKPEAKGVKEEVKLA

Histone deacetylase 2 = Histone deacetylase 2 (Homo sapiens, UniProt Q92769); experiment: Inhibition of HDAC2 (unknown origin) after 15 mins by fluorescence assay
Sequence of Histone deacetylase 2 (Q92769 whole entry): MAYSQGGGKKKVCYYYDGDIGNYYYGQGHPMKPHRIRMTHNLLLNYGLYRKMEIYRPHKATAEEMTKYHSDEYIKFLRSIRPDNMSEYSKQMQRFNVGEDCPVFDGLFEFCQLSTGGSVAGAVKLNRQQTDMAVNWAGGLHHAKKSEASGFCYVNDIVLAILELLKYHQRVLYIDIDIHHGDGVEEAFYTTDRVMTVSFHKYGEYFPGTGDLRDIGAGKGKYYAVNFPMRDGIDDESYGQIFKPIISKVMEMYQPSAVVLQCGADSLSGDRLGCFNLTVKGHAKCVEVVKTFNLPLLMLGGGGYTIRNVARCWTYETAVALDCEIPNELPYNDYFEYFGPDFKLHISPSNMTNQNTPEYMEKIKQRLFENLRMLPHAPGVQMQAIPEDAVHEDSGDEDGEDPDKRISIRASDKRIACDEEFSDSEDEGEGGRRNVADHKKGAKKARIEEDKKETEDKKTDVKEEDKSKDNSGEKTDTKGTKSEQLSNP

[6] = target: T4, Protein deacetylase HDAC6 (Homo sapiens, UniProt Q9UBN7); experiment: Inhibition of HDAC6 (unknown origin) after 15 mins by fluorescence assay
T4 sequence (Q9UBN7 whole entry): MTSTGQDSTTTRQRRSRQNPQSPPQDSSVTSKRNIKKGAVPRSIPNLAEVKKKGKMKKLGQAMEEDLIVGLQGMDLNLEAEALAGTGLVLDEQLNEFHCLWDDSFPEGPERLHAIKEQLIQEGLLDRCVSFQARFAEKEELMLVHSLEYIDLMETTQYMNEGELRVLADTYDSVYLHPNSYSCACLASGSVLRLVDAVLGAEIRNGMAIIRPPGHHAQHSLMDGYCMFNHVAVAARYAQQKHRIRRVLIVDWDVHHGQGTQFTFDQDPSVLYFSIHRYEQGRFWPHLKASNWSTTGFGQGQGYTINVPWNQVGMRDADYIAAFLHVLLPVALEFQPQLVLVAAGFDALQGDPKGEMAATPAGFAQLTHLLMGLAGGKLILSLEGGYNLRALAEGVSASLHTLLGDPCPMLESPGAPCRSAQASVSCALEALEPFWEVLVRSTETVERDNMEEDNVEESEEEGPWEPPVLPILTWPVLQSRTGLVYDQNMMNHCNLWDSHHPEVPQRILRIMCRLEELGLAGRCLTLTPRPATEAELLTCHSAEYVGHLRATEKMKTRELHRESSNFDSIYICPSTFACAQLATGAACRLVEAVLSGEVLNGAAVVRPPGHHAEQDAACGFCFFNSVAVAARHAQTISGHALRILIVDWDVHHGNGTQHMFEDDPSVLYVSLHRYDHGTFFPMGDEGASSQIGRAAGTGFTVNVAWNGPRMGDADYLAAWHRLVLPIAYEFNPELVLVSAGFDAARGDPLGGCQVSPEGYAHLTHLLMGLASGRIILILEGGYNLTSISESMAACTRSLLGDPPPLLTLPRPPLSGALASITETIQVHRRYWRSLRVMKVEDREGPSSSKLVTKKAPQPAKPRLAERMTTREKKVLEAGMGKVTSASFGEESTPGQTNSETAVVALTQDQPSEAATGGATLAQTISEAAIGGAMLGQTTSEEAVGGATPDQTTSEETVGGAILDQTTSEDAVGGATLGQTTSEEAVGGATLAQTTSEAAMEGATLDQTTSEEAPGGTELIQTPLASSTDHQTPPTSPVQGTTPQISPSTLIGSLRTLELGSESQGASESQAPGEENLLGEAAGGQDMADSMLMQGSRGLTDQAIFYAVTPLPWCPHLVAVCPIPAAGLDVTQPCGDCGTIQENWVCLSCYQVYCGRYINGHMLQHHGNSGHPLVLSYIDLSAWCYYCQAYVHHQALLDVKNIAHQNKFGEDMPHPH

[7] = target: T1, Histone deacetylase (Homo sapiens); experiment: Inhibition of HDAC in human MeT-5A cells assessed as hisone H3 acetylation after 16 hrs by BRET assay; format: cell-based
How it was run: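 MeT-5A cells transfected with phRluc-C1-BrD and pEYFP-C1 histone H3, then exposed 16 h to increasing doses; BRET signal read as measure of histone H3 acetylation (rise in signal = more acetylation). SAHA used as positive control. Means ± SEM of three independent experiments.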

[8] = Cytotoxicity against human MeT-5A cells after 16 hrs by luciferase reporter gene assay; format: cell-based

SMILES	inhibition [1] [%]	viability at 72 h, 15 µM [2] [%]	viability at 72 h, 15 µM [3] [%]	inhibition [4]	inhibition [5]	IC50 (Histone deacetylase) [µM]	IC50 (Histone deacetylase 1) [µM]	IC50 (Histone deacetylase 2) [µM]	IC50 [6] [µM]	inhibition [7]	Activity [8]
COc1cc(OC)c2c(c1)O/C(=C\c1ccccc1Cl)C2=O	46	72	80	inactive	inactive	–	–	–	–	–	–
COc1cccc(/C=C2\Oc3ccccc3C2=O)c1OC	12	94	104	inactive	inactive	–	–	–	–	–	–
COc1ccccc1/C=C1\Oc2ccccc2C1=O [(Z)-2'-METHOXYAURONE]	7	88	103	inactive	inactive	–	–	–	–	–	–
Cc1ccc(/C=C2\Oc3ccccc3C2=O)cc1	5	86	35	inactive	inactive	–	–	–	–	–	–
O=C1/C(=C/c2ccc(Cl)cc2)Oc2ccccc21	13	85	110	inactive	inactive	–	–	–	–	–	–
COc1ccc(/C=C2\Oc3ccccc3C2=O)cc1 [4'-METHOXY-AURONE]	23	88	65	inactive	inactive	–	–	–	–	–	–
O=C1/C(=C/c2ccc(O)cc2)Oc2ccccc21	100	79	100	inactive	inactive	12.6	129	100	136	Dose-dependent effect	Dose-dependent effect
O=C(O)c1ccc(/C=C2\Oc3ccc(Cl)cc3C2=O)cc1	30	109	86	inactive	inactive	–	–	–	–	–	–
O=C(O)c1ccc(/C=C2\Oc3ccccc3C2=O)cc1	28	105	73	inactive	inactive	–	–	–	–	–	–
Cc1ccc(/C=C/C(=O)c2ccccc2O)cc1	0	96	120	inactive	inactive	–	–	–	–	–	–
COc1cccc(/C=C2\Oc3ccccc3C2=O)c1 [3'-METHOXY-AURONE]	1	89	101	inactive	inactive	–	–	–	–	–	–
COc1ccc(/C=C2\Oc3cc(OC)cc(OC)c3C2=O)cc1 [4,4',6-TRIMETHOXY-AURONE]	20	10	119	inactive	inactive	–	–	–	–	–	–
COc1ccc(/C=C2\Oc3ccccc3C2=O)cc1OC [3',4'-DIMETHOXY-AURONE]	51	91	114	inactive	inactive	71	–	–	–	Dose-dependent effect	Dose-dependent effect
O=C1/C(=C/c2ccc(O)c(O)c2)Oc2ccccc21	100	95	114	inactive	inactive	8.2	11.4	5.1	26.9	Dose-dependent effect	Dose-dependent effect
COc1cc(OC)c2c(c1)O/C(=C\c1ccccc1)C2=O	27	73	9	inactive	inactive	–	–	–	–	–	–
O=C(/C=C/c1ccc(Cl)cc1)c1ccccc1O	0	90	62	inactive	inactive	–	–	–	–	–	–
COCOc1cc(OCOC)c2c(c1)O/C(=C\c1ccc(OCOC)c(OCOC)c1)C2=O	75	21	7	inactive	inactive	40	–	–	–	–	–
COc1cc(OC)c2c(c1)O/C(=C\c1ccccc1OC)C2=O	7	89	104	inactive	inactive	–	–	–	–	–	–
O=C1/C(=C/c2cccc(O)c2O)Oc2ccccc21	98	109	113	inactive	inactive	18.6	21	16.4	26.9	Dose-dependent effect	Dose-dependent effect
O=C1/C(=C/c2ccc(O)c(O)c2)Oc2cc(O)cc(O)c21 [AUREUSIDIN]	100	102	116	inactive	inactive	18.5	38	38.9	48.5	Dose-dependent effect	Dose-dependent effect
COc1ccc(/C=C2\Oc3ccc(Br)cc3C2=O)cc1OC	14	108	93	inactive	inactive	–	–	–	–	Dose-dependent effect	Dose-dependent effect
COc1cccc(/C=C2\Oc3ccc(Cl)cc3C2=O)c1OC	6	115	99	inactive	inactive	–	–	–	–	–	–
